# Measurements gathered from unrelated publications.
# Protocols differ between the studies behind these lines.
# Target: Activin receptor type-1B (ACVR1B, Homo sapiens, UniProt P36896)
# One construct used (P36896 24-505): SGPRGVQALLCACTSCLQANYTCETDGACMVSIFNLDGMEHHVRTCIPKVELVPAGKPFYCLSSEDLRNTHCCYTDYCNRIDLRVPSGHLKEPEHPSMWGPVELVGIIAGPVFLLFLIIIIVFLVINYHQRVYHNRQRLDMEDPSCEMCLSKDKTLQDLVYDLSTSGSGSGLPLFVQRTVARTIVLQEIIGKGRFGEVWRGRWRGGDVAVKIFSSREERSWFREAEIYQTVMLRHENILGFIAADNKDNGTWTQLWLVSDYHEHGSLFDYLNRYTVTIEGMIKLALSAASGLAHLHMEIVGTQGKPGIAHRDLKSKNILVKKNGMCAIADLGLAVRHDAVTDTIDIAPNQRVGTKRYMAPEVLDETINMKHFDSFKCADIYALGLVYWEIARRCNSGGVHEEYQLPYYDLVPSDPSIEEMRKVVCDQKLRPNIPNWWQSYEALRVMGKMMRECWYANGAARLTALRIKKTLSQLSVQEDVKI
SMILES,observed,action,method,concentration,endpoint,result
Cc1ccc(NC(=O)c2ccnc(C(F)(F)F)c2)cc1-c1cc(OCCO)nc(N2CCOCC2)c1,binding,,competition with immobilised ligand,1 µM,remaining binding,99%
CCCCC(=O)Nc1ccc(-c2ccc3ncn(CCC)c(=O)c3c2)cn1,binding,,competition with immobilised ligand,0.5 µM,remaining binding,87%
C[C@H]1CC[C@H](n2c3cnccc3c3cnc(Nc4ccc5c(n4)CCN(C(=O)CO)C5)nc32)CC1,cell-free assay,,competition with immobilised ligand,1 µM,remaining binding,96%
N#Cc1ccc(NC(=O)Nc2ccccc2)cc1,cell-free assay,,competition with immobilised ligand,25 µM,remaining binding,100%
COc1ccc2oc(-c3ccc4nc(N)oc4c3)c/c(=N\c3ccccc3NC(=O)CCN)c2c1,binding,,,1 µM,remaining binding,108%
CC#CC(=O)N1CCC[C@H]1c1nc(-c2ccc(C(=O)Nc3ccccn3)cc2)c2c(N)nccn12,enzyme activity,inhibitor,,1 µM,inhibition,1%
C1=C/COCc2cc(ccc2OCCN2CCCC2)Nc2nccc(n2)-c2cccc(c2)COC/1,binding,,,0.1 µM,remaining binding,91%
C=CC(=O)N1CCC([C@@H]2CCNc3c(C(N)=O)c(-c4ccc(Oc5ccccc5)cc4)nn32)CC1,enzyme activity,inhibitor,,1 µM,inhibition,5%
C#Cc1cnc(Nc2ccnc(CO)c2)nc1Nc1ccccc1S(C)(=O)=NC#N (stereo not drawn),cell-free assay,,,1 µM,remaining signal,52%
